Measurements taken from ChEMBL document CHEMBL4196077, “Anti-inflammatory hybrids of secondary amines and amide-sulfamide derivatives” (Eur J Med Chem, 2018).
Blank lines part the entries; values can stand above or below the molecule they belong to. Calls of active or inactive are those of the source. No cut-off for these calls is given here.

How the values were obtained:
[1] = target: C-X-C chemokine receptor type 4 (Homo sapiens) (UniProt P61073); experiment: Inhibition of CXCR4 in human MDA-MB-231 cells assessed as decrease in CXCL12-dependent cell invasion at 100 nM after 22 hrs by hematoxylin and eosin staining based matrigel assay relative to control; format: functional
Sequence of C-X-C chemokine receptor type 4 (Homo sapiens) (P61073 whole entry): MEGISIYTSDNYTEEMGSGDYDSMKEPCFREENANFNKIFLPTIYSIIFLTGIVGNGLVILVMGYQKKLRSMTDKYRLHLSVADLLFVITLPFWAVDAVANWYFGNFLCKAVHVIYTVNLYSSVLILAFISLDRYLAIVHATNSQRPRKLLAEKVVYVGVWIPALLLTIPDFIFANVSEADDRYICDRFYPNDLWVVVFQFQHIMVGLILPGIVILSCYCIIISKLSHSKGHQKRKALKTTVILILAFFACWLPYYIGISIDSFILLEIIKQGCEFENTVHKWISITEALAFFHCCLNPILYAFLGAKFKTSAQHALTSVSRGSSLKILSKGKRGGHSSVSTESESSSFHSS
Outline: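 Matrigel invasion chamber. MDA-MB-231 cells pretreated with compound (100 nM) before seeding in top chamber; 200 ng/mL CXCL12α in serum-free medium in bottom chamber as chemoattractant. 22 h in humidified incubator; non-invading cells swabbed off, invaded cells fixed in methanol, H&E stained and counted; inhibition relative to untreated invasion.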

[2] = target: C-X-C chemokine receptor type 4 (Homo sapiens) (UniProt P61073); experiment: Inhibition of biotinylated TN14003 binding to CXCR4 in human MDA-MB-231 cells preincubated for 10 mins followed by TN14003 addition measured after 30 mins by rhodamine dye-based microscopic analysis; format: cell-based
Outline: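 MDA-MB-231 cells (2×10^4, seeded two days before) exposed to compound at 1, 10, 100 or 1000 nM for 10 min at room temperature, fixed in ice-cold 4% paraformaldehyde, rehydrated in PBS, then 0.05 µg/mL biotinylated TN14003 for 30 min, streptavidin-rhodamine (1:150) 30 min. Fluorescence microscopy; EC = lowest concentration with significant reduction in rhodamine signal versus untreated.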

Mus musculus [3] = experiment: Antiinflammatory activity in mouse assessed as inhibition of xylene-induced ear edema at 10 mg/kg, ip treated after 30 mins xylene administration measured after 2 hrs relative to control; format: functional
Outline: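 Xylene (30 µL total, inner and outer surfaces) applied to right ear, saline to left ear; 5 mice per group. 30 min later, 10 mg/kg i.p. in 10% DMSO/90% of 45% hydroxypropyl-β-cyclodextrin in PBS; vehicle-injected controls. Sacrificed 2 h later; 7 mm ear plugs from both ears weighed, weight difference = edema; suppression % versus control group.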

[4] = target: C-X-C chemokine receptor type 4 (Homo sapiens) (UniProt P61073); experiment: Potency index, ratio of AMD3100 EC to compound EC for inhibition of biotinylated TN14003 binding to CXCR4 in human MDA-MB-231 cells; format: functional, cell-based
MDA-MB-231 = experiment: Cytotoxicity against human MDA-MB-231 cells assessed as reduction in cell viability at 10 uM after 24 hrs by MTT assay; format: cell-based; details: mda-mb-231, 24 h
Outline: (§1)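 MTT-type viability assay: cells seeded at 3000/well, grown 24 h at 37 °C, then exposed to compound for 24 h at 37 °C. CellTiter 96AQ reagent added for 2 h, absorbance read at 490 nm; compared with vehicle control.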

[5] = Half life in human plasma; format: ADME
[6] = Half life in nude mouse plasma at 30 mg/kg, iv administered as single dose by HPLC analysis; format: ADME, organism-based
Outline: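 Nude mice (~20 g), anaesthetized with ketamine (90 mg/kg)/xylazine (4.5 mg/kg), given single 30 mg/kg i.v. dose in 10% DMSO/90% of 45% hydroxypropyl-β-cyclodextrin in PBS. Orbital sinus blood at 0, 5, 20, 50 min; centrifuged 13000 g, 4 °C, filtered (10000 NMWL). Filtrate HPLC on C18, acetonitrile–water (0.1% TFA) 50:50, 254 nm; half-life from peak areas.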

MCF-10A = experiment: Cytotoxicity against human MCF10A cells assessed as reduction in cell viability at 10 uM after 24 hrs by MTT assay; format: cell-based; outline: as §1
[7] = target: C-X-C chemokine receptor type 4 (Homo sapiens) (UniProt P61073); experiment: Inhibition of CXCR4 in human MDA-MB-231 cells assessed as decrease in CXCL12-induced p44 phosphorylation at 0.1 nM by Western blot analysis; format: functional, cell-based
[8] = target: C-X-C chemokine receptor type 4 (Homo sapiens) (UniProt P61073); experiment: Inhibition of CXCR4 in human MDA-MB-231 cells assessed as decrease in CXCL12-induced Akt phosphorylation by Western blot analysis; format: functional, cell-based
Mus musculus [9] = experiment: Antiinflammatory activity in mouse assessed as inhibition of xylene-induced swollen volume of ear at 10 mg/kg, ip treated after 30 mins xylene administration measured after 2 hrs; format: functional, organism-based
Mus musculus [10] = experiment: Antiinflammatory activity in mouse assessed as inhibition of xylene-induced thickness of ear at 10 mg/kg, ip treated after 30 mins xylene administration measured after 2 hrs; format: functional, organism-based

EC [2]: 100 nM
Structure (SMILES): Cc1ccc(S(=O)(=O)NCc2ccc(CNC(=O)c3ccc(CNc4ncccn4)cc3)cc2)cc1
inhibition [1]: 87%
inhibition in vivo at 10 mg/kg (Mus musculus [3]): 37%

EC [2]: 1000 nM
Structure (SMILES): O=C(NCc1ccc(CNS(=O)(=O)c2cccc(C(F)(F)F)c2)cc1)c1ccc(CNc2ncccn2)cc1

EC [2]: 1 nM
Ratio [4]: 1000
Structure (SMILES): O=C(NCc1ccc(CNS(=O)(=O)c2cccc(Cl)c2)cc1)c1ccc(CNc2ncccn2)cc1
inhibition [1]: 88%
inhibition (Mus musculus [3]): inactive

EC [2]: 1000 nM
Structure (SMILES): O=C(NCc1ccc(CNS(=O)(=O)c2ccc([N+](=O)[O-])cc2)cc1)c1ccc(CNc2ncccn2)cc1

EC [2]: 10 nM
Ratio [4]: 100
Structure (SMILES): Cc1ccccc1S(=O)(=O)NCc1ccc(CNC(=O)c2ccc(CNc3ncccn3)cc2)cc1

EC [2]: 1000 nM
Structure (SMILES): O=C(NCc1ccc(CNS(=O)(=O)c2ccccc2F)cc1)c1ccc(CNc2ncccn2)cc1

EC [2]: 1000 nM
Structure (SMILES): O=C(NCc1ccc(CNS(=O)(=O)c2ccccc2Cl)cc1)c1ccc(CNc2ncccn2)cc1

EC [2]: 1000 nM
Structure (SMILES): O=C(NCc1ccc(CNS(=O)(=O)c2ccc3c(c2)CCO3)cc1)c1ccc(CNc2ncccn2)cc1

EC [2]: 100 nM
Structure (SMILES): O=C(NCc1ccc(CNS(=O)(=O)c2ccc(Cl)cc2)cc1)c1ccc(CNc2ncccn2)cc1
inhibition in vivo at 10 mg/kg (Mus musculus [3]): 30%

EC [2]: 1000 nM
Structure (SMILES): O=C(NCc1ccc(CNS(=O)(=O)c2ccc(-c3ccc(F)cc3)cc2)cc1)c1ccc(CNc2ncccn2)cc1

EC [2]: 1 nM
half-life [5]: 150 min
half-life [6]: 20 min
inhibition [7]: Active
inhibition [8]: Dose-dependent effect
Ratio [4]: 1000
Structure (SMILES): O=C(NCc1ccc(CNS(=O)(=O)c2ccccc2)cc1)c1ccc(CNc2ncccn2)cc1
Activity (MDA-MB-231): Non-Toxic
Activity (MCF-10A): Non-Toxic
inhibition (Mus musculus [9]): Active
inhibition (Mus musculus [10]): Active
inhibition in vivo at 10 mg/kg (Mus musculus [3]): 67%

EC [2]: 1000 nM
Structure (SMILES): O=C(NCc1ccc(CNS(=O)(=O)c2cccc(F)c2)cc1)c1ccc(CNc2ncccn2)cc1

EC [2]: 100 nM
Structure (SMILES): O=C(NCc1ccc(CNS(=O)(=O)c2ccc(F)c(F)c2)cc1)c1ccc(CNc2ncccn2)cc1
inhibition (Mus musculus [3]): inactive

EC [2]: > 1000 nM
Structure (SMILES): O=C(NCc1ccc(CNS(=O)(=O)c2cccnc2)cc1)c1ccc(CNc2ncccn2)cc1

EC [2]: 100 nM
Structure (SMILES): Cc1cccc(S(=O)(=O)NCc2ccc(CNC(=O)c3ccc(CNc4ncccn4)cc3)cc2)c1

EC [2]: > 1000 nM
Structure (SMILES): O=C(NCc1ccc(CNS(=O)(=O)c2ccc(F)cc2)cc1)c1ccc(CNc2ncccn2)cc1

EC [2]: 1000 nM
Structure (SMILES): O=C(NCc1ccc(CNS(=O)(=O)c2cccc3ccccc23)cc1)c1ccc(CNc2ncccn2)cc1
